Experiments:
[1] = target: Proto-oncogene tyrosine-protein kinase Src (Homo sapiens, UniProt P12931); assay: Inhibition of SRC (unknown origin) by ELISA
[2] = Tmax in Sprague-Dawley rat at 3 mg/kg, po via gavage measured up to 24 hrs by LC-MS analysis; type: ADME, organism-based; details: in vivo
Procedure, shortened: (§1)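 Male Sprague-Dawley rats (n = 3) dosed once by oral gavage at 3 mg/kg as a solution in 5% DMSO/95% (0.5% CMC-Na). Blood sampled at 0.25, 0.5, 1, 2, 4, 6, 8 and 24 h, kept on wet ice, serum separated by centrifugation and stored at -20 °C. Serum levels measured by LC-MS/MS; parameters reported as means.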

Ephrin type-A receptor 2 = Ephrin type-A receptor 2 (Homo sapiens, UniProt P29317); assay: Inhibition of EPHA2 (unknown origin) by ELISA
[3] = target: Platelet-derived growth factor receptor beta (Homo sapiens, UniProt P09619); assay: Inhibition of PDGFRbeta (unknown origin) by ELISA
[4] = target: Epidermal growth factor receptor (Homo sapiens, UniProt P00533); assay: Inhibition of EGFR (unknown origin) by ELISA
[5] = target: T1, Tyrosine-protein kinase receptor UFO (Homo sapiens, UniProt P30530); assay: Inhibition of AXL (unknown origin) by ELISA
T1 sequence (P30530 whole entry): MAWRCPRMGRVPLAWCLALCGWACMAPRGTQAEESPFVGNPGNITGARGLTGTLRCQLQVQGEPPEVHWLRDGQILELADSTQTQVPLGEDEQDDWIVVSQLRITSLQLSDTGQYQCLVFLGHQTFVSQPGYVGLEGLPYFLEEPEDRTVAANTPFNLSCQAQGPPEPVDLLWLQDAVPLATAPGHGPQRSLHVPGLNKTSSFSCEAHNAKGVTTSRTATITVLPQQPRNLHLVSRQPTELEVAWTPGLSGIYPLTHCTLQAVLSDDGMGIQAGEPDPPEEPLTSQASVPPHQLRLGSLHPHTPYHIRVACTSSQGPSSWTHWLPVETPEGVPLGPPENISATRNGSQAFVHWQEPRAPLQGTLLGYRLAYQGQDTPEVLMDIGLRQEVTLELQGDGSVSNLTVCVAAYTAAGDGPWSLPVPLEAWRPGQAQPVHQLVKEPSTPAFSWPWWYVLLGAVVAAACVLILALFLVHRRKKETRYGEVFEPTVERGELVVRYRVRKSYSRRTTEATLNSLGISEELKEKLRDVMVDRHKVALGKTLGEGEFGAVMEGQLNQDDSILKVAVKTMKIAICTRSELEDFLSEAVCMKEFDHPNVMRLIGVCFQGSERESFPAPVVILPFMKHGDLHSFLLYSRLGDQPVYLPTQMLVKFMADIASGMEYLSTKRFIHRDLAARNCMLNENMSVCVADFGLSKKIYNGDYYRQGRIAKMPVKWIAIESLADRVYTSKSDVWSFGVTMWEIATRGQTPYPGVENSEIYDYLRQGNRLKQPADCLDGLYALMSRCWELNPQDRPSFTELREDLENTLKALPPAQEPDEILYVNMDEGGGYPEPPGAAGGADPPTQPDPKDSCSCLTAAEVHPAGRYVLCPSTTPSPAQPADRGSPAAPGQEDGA

BaF3 = assay: Antiproliferative activity against mouse BaF3 stably expressing human TEL-AXL incubated for 72 hrs; type: functional, cell-based; details: BaF3, 72 h
[6] = Half life in Sprague-Dawley rat at 3 mg/kg, po via gavage measured up to 24 hrs by LC-MS analysis; type: ADME, organism-based; details: in vivo; procedure, shortened: as §1
[7] = target: T2, Receptor-type tyrosine-protein kinase FLT3 (Homo sapiens, UniProt P36888); assay: Inhibition of FLT-3 (unknown origin) by ELISA
T2 sequence (P36888 whole entry): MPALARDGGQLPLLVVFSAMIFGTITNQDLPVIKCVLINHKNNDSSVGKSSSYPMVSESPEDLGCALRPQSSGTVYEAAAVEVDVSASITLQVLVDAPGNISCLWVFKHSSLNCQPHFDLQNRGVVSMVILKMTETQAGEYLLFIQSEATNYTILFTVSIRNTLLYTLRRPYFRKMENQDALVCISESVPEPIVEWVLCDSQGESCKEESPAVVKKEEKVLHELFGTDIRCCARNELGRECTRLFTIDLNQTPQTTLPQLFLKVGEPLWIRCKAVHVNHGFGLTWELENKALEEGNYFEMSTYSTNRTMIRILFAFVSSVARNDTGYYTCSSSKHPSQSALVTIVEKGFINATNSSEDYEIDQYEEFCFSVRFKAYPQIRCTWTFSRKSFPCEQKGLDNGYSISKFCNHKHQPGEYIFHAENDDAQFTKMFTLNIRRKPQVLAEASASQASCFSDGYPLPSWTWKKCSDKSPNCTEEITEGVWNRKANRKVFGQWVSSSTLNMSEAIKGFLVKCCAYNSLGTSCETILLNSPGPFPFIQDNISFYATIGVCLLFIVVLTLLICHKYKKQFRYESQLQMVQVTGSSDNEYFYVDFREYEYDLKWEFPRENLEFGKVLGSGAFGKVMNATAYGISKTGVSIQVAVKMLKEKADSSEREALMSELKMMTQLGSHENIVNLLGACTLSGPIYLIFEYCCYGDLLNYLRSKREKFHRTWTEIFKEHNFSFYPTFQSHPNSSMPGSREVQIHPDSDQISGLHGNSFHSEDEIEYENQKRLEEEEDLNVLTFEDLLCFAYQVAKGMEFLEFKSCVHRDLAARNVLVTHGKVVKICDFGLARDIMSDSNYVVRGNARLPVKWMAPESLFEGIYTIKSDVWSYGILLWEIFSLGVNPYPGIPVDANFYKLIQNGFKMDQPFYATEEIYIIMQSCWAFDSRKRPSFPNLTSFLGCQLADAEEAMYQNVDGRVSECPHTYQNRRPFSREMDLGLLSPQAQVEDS

[8] = target: Insulin-like growth factor 1 receptor (Homo sapiens, UniProt P08069); assay: Inhibition of IGF1R (unknown origin) by ELISA
[9] = target: Receptor tyrosine-protein kinase erbB-4 (Homo sapiens, UniProt Q15303); assay: Inhibition of ERBB4 (unknown origin) by ELISA
[10] = target: Receptor tyrosine-protein kinase erbB-2 (Homo sapiens, UniProt P04626); assay: Inhibition of ERBB2 (unknown origin) by ELISA
[11] = target: Hepatocyte growth factor receptor (Homo sapiens, UniProt P08581); assay: Inhibition of c-MET (unknown origin) by ELISA

Chain of Insulin-like growth factor 1 receptor (P08069 31-736 limits assumed): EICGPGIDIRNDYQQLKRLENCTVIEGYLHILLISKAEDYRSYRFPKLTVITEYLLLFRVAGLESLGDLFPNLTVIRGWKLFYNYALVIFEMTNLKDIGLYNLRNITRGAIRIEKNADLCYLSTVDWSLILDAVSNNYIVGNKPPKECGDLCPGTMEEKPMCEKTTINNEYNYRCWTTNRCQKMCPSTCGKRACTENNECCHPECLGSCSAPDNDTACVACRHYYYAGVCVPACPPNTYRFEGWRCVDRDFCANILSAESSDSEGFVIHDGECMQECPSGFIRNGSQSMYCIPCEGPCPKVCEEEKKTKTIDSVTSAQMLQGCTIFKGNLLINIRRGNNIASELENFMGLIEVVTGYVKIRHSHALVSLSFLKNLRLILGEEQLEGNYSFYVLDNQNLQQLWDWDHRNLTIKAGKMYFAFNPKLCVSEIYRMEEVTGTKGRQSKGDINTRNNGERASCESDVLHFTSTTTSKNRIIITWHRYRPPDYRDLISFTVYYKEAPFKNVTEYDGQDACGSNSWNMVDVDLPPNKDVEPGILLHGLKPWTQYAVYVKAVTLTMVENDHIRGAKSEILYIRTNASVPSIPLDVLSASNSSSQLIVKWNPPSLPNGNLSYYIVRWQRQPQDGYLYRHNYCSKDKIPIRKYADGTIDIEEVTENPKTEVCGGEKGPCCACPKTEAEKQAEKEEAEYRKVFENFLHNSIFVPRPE
Chain of Insulin-like growth factor 1 receptor (P08069 741-1367 limits assumed): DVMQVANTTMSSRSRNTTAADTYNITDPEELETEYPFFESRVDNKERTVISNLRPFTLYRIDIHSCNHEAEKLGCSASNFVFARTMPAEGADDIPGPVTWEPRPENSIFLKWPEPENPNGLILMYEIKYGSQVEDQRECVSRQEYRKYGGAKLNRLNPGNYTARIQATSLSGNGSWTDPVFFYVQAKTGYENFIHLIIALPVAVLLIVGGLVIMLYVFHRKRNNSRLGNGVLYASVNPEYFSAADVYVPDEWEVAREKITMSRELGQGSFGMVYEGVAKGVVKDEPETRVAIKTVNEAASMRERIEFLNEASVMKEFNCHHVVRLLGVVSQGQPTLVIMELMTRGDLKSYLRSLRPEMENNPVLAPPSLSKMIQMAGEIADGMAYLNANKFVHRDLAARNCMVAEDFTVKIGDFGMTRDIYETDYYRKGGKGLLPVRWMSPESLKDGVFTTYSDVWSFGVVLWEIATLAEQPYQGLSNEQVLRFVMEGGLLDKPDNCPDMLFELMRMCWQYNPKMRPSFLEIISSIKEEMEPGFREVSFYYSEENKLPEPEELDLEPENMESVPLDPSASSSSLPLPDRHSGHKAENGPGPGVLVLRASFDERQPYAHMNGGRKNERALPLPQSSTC
Chain of Receptor tyrosine-protein kinase erbB-4 (Q15303 whole entry): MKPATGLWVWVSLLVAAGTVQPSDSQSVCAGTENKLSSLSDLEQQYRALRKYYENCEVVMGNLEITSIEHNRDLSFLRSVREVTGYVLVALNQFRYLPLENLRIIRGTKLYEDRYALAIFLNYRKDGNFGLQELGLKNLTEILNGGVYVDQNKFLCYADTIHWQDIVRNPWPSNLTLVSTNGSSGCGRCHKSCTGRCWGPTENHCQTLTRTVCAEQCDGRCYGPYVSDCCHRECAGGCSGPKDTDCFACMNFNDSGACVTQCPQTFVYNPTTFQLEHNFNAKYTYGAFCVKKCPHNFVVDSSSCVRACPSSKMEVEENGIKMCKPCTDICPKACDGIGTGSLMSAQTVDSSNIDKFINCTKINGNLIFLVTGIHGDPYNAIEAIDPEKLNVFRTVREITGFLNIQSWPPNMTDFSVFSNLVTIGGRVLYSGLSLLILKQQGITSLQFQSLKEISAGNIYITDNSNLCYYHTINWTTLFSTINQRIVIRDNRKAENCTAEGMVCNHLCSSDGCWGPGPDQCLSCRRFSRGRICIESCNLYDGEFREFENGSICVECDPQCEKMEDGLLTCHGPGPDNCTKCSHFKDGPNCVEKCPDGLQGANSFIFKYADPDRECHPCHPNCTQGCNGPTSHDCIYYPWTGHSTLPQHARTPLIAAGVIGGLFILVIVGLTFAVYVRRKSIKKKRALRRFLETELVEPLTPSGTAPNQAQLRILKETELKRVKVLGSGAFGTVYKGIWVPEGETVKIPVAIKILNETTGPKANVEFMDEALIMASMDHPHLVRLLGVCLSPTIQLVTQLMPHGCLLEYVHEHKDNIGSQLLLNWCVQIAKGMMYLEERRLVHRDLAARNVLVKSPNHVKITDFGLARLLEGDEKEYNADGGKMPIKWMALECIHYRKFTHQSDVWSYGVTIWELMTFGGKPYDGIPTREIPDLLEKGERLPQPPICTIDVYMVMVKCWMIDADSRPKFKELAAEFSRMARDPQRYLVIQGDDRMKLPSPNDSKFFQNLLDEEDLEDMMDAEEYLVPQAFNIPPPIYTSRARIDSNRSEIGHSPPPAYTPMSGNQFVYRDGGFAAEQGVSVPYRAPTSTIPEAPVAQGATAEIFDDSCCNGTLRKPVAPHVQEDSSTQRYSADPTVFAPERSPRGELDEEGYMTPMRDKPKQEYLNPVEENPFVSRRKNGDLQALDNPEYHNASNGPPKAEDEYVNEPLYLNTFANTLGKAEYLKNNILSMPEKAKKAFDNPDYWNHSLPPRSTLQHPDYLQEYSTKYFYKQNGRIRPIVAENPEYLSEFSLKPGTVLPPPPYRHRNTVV
Chain of Ephrin type-A receptor 2 (P29317 whole entry): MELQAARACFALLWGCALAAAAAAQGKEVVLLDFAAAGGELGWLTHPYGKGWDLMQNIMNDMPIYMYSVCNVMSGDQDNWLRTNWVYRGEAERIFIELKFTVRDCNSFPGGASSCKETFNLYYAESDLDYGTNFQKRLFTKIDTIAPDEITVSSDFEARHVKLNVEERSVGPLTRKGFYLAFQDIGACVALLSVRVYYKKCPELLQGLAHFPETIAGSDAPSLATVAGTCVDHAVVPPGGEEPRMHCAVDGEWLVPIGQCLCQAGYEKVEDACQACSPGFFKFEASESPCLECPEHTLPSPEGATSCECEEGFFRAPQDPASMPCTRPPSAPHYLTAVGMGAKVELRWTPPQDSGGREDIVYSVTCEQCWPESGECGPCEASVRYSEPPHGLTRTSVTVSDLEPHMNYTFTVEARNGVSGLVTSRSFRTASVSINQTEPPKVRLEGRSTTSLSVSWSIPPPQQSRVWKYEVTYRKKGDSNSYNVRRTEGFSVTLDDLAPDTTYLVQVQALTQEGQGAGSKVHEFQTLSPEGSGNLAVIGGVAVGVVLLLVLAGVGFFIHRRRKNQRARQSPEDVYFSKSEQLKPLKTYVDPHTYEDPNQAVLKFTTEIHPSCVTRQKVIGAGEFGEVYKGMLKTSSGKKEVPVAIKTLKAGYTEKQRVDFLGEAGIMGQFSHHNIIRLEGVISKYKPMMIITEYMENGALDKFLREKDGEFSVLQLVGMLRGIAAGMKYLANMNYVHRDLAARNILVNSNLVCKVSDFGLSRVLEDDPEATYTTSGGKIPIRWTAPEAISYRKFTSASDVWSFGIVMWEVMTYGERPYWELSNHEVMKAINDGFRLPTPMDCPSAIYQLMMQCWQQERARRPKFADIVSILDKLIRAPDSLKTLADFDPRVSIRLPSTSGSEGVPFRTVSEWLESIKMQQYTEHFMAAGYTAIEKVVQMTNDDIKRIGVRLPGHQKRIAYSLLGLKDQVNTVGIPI
Chain of Epidermal growth factor receptor (P00533 whole entry): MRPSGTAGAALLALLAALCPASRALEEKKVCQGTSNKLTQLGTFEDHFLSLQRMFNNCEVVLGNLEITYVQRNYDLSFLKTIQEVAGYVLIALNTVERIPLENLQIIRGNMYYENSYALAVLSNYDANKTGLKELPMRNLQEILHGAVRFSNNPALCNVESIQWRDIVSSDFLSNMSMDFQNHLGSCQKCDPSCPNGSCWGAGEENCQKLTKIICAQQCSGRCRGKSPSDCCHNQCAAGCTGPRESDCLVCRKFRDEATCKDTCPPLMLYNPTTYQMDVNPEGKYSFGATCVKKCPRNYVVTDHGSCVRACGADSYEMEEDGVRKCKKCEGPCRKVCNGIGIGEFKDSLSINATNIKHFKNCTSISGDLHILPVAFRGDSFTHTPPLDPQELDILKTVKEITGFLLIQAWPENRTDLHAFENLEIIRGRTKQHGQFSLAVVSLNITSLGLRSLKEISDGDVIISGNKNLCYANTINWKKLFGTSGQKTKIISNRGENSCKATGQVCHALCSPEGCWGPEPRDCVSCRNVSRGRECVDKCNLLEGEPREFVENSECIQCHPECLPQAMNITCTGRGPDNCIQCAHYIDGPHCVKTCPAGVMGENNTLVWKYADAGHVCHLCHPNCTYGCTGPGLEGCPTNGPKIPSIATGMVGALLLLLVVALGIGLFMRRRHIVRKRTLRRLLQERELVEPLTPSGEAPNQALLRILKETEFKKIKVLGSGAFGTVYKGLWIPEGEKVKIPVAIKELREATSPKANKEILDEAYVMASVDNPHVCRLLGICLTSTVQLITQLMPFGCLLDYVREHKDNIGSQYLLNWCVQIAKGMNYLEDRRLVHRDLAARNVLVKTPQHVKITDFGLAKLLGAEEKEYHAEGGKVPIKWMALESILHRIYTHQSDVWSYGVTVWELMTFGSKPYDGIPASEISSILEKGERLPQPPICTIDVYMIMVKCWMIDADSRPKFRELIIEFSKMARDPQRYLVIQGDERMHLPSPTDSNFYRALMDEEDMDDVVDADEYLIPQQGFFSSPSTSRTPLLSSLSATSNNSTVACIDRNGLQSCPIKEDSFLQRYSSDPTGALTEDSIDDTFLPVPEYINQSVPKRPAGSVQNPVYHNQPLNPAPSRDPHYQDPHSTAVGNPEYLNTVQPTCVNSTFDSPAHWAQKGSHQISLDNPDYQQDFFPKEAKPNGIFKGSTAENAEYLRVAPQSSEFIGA

An IC50 [1] greater than 1000 nM, a Tmax [2] of 1.08 h and an IC50 (Ephrin type-A receptor 2) greater than 500 nM were found for CC(C)n1cc(C(=O)Nc2cc(F)c(-c3c[nH]c4ncnc(N)c34)cc2F)c(=O)c(-c2ccc(F)cc2)c1 in this work. For the same compound, the IC50 [3] was greater than 1000 nM, the IC50 [4] was greater than 1000 nM and the IC50 [5] was less than 0.2 nM. For the same compound, the IC50 (BaF3) was less than 1 nM, the half-life [6] was 164 min and the IC50 [7] was greater than 1000 nM. For the same compound, the IC50 [8] was greater than 1000 nM, the IC50 [9] was greater than 1000 nM and the IC50 [10] was greater than 1000 nM. It also gave an IC50 [11] of 4.5 nM.
